Assay results of several laboratories.
Lines come from different studies, so protocols differ.
EGFR L861Q: Epidermal growth factor receptor (EGFR, Homo sapiens, UniProt P00533, L861Q)
EGFR del752-759: Epidermal growth factor receptor (EGFR, Homo sapiens, UniProt P00533, del752-759)
EGFR L858R/T790M: Epidermal growth factor receptor (EGFR, Homo sapiens, UniProt P00533, L858R/T790M)

CN([C@@H]1CCc2c(CC(=O)O)c3ccccc3n2C1)S(=O)(=O)c1ccc(F)cc1  remaining binding (EGFR L861Q; cell-free assay, competition with immobilised ligand; 1 µM): 100%
Cc1cc(NC(=O)c2cccc3cc(-c4cccc5[nH]nc(N)c45)ccc23)ccc1F  activity vs control (Epidermal growth factor receptor (EGFR, Homo sapiens, UniProt P00533); enzyme activity, inhibitor; 0.1 µM): 103%
CC(C)CC(=O)N1CCc2nc(-c3ccc(Br)cc3)nc(N(C)Cc3ccccc3)c2C1  remaining binding (EGFR del752-759; cell-free assay, competition with immobilised ligand; 0.1 µM): 100%
Nc1ncnc2occ(-c3ccc(NC(=O)Nc4cc(C(F)(F)F)ccc4F)cc3)c12  remaining signal (Epidermal growth factor receptor (EGFR, Homo sapiens, UniProt P00533, del746-750); cell-free assay; 20 µM): 34%
O=C1CCc2cc(Nc3cc(OC4CCOCC4)c([N+](=O)[O-])cc3Cl)ccc2N1  remaining binding (EGFR L858R/T790M; cell-free assay, competition with immobilised ligand; 1 µM): 76%
Cc1ccc(C(=O)Nc2ccc(CN3CCN(C)CC3)c(C(F)(F)F)c2)cc1C#Cc1cnc2cccnn12  remaining signal (EGFR del752-759; cell-free assay; 23.5 nM): 87%
N[C@H]1CCN(c2nccc(-c3cnn4ncccc34)n2)C1  remaining binding (EGFR L861Q; binding; 1 µM): 81%
COc1cc(-c2cc(-c3ccc(N4CCNCC4)cc3)cnc2N)cc(OC)c1OC  inhibition (EGFR L858R/T790M; enzyme activity, inhibitor; 0.1 µM): 0%
Cc1cnc(NC2CCOCC2)nc1-n1cnc(C(=O)NC(CN)c2cc(F)cc(Cl)c2)c1 (stereo not drawn)  remaining activity (EGFR L861Q; enzyme activity, inhibitor, radiometric; 1 µM): 108%
